Assay outcomes as filed in PubChem BioAssay.
An excerpt weighted towards active compounds, which were near 9.4% of everything screened.
Beta apoptosis: inhibitors of cytokine-induced beta cell apoptosis, primary screen, luminescence | INS-1E cytokine-induced death, ATP luminescence, 48 h; percent of positive-control rescue, neutral wells zero | protection from apoptosis, % (concentration not given with the values) | 300,000 compounds, 0.8% hits;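 active means Every replicate reaches about 75%, or at least half do and their mean reaches it too, limit read from the data; inconclusive means At least half of replicates reach the limit but their mean does not; inactive means Under half of replicates reach the limit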;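 further: higher means more ATP so stronger rescue from cytokine killing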
Mdm2-MdmX inh: inhibitors of human Mdm2-MdmX association, primary screen, cell-based, luminescence, split luciferase, SaOS-2, uHTS | SaOS-2 split-luciferase Mdm2/MdmX complementation | inhibition, % at 8 µM | 330,000 compounds, 3% hits;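 active means inhibition of at least 50% at 8 µM in the primary screen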
Target sequence (O15151 whole entry, looked up): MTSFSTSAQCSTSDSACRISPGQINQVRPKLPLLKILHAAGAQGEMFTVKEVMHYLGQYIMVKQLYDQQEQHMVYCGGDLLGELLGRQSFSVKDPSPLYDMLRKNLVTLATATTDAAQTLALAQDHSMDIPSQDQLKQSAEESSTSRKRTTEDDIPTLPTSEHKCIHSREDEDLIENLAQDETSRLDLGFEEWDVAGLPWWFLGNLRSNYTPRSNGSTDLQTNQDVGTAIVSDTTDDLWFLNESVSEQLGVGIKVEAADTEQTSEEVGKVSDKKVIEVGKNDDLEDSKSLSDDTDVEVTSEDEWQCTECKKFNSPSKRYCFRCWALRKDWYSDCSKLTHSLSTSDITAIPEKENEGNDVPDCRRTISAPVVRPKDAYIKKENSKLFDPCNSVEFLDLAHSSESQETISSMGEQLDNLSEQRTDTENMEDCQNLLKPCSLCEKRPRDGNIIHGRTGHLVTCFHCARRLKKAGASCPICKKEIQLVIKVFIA
Target sequence (Q00987 whole entry, looked up): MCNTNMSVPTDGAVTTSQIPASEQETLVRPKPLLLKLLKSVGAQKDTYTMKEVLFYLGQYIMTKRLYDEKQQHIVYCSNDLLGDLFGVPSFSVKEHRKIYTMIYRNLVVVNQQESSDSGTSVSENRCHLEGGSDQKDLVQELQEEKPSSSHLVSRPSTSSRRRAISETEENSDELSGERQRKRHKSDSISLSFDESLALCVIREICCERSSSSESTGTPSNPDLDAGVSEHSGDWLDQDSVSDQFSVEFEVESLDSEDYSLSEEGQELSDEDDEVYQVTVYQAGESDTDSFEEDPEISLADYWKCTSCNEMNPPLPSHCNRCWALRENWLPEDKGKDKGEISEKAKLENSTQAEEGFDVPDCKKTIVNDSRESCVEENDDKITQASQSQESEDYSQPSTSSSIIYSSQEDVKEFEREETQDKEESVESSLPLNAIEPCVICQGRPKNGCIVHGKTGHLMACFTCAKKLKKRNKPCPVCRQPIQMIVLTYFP
T cruzi repl: inhibitors of intracellular T. cruzi growth, primary screen, luminescence, NIH3T3 host cells. 300,000 compounds, 1.4% hits. AID 1885, 2009. inhibition, % (no concentration beside the values). T. cruzi beta-gal in NIH3T3, 90 h;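 active means mean inhibition across valid replicates above about 55%, limit read from the data; inconclusive means mean below that limit but half or more replicates reach it; inactive means mean below it, under half of replicates reach it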;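 further: signal also drops with host cell toxicity which is not excluded here; higher percent means less beta-gal luminescence so fewer parasites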
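Test system: β-gal T. cruzi (Tulahuen C4) inside NIH/3T3 cells / Quantity: 5,000 cells/well / Measured by: luminescence from GalScreen with 0.05% NP40, read after 60 min / Medium: DMEM plus 2% FBS / Measure: parasite load inhibition, % / Reagent: Tulahuen C4 trypomastigotes, 5000/well / Schedule: co-culture of at least 90 h after 3 h attachment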
Lmaj promast: Leishmania major promastigote growth inhibition, primary screen; Leishmania major promastigotes, resazurin fluorescence viability; inhibition, % at 10 µM; 200,000 compounds, 9% hits; in the data active means inhibition above about 50%;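 further: promastigotes grown with compound for 44 hours at 28 °C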
SKKanGAS inh: S. pyogenes SKKanGAS growth inhibitors in kanamycin, primary screen, streptokinase expression inhibitor project, SKKanGAS strain, BacTiter-Glo luminescence; 300,000 compounds, 1.3% hits; 6 h; inhibition, % at 7.5 µM;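 active means mean replicate score, as percent of positive control median, at least 50; inconclusive means mean below 50 but one replicate at or above 50; inactive means mean and every replicate below 50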;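 further: strain carries kanamycin resistance gene driven by streptokinase promoter and grows in 40 µg/ml kanamycin; loss of luminescence reflects streptokinase promoter inhibition or plain growth inhibition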
CSC inhib: cancer stem cell viability inhibitors, primary screen, luminescence. cancer stem cell-like cells viability. inhibition, % at 7.5 µM. 300,000 compounds, 1.1% hits; in the data active means inhibition above about 75%; inconclusive means no clear call, values can overlap the other calls; tested in HMLE shEcad cells
Numbers stand for hits; . = inactive; ? = inconclusive; / = no result given.

SMILES	Beta apoptosis	Mdm2-MdmX inh	T cruzi repl	Lmaj promast	SKKanGAS inh	CSC inhib
Cc1cccc(C)c1NC(=O)CN1CCc2ccccc2C1	.	/	.	/	.	.
COc1ccc(Cn2c(C3CCCCC3)nc3c(c(=O)c4ccccc4n3C)c2=O)cc1	.	.	?	/	70	.
Cc1cc(C)n(-c2ccc(C(=O)OCC(=O)NCc3ccc(Cl)cc3)cc2)n1	.	.	.	.	.	.
CC(C)n1nc(C(=O)Nc2cccc(S(=O)(=O)NCc3ccco3)c2)c2ccccc2c1=O	.	.	.	/	.	.
Cc1sc(NC(=O)C2C3CCC(C3)C2C(=O)O)c(C(N)=O)c1-c1ccc(C(C)(C)C)cc1 (stereo unspecified)	.	.	.	57	.	.
COc1ccc(Nc2nc(Cl)nc(N3CCN(c4ccc(OC)cc4)CC3)n2)cc1	.	.	.	53	.	.
O=C(Nc1cccc(Cl)c1)NC1(C(=O)NCc2cccs2)CCCCC1	.	.	.	62	.	.
CCN1C(=O)C(CC(=O)Nc2ccc(OC)cc2)N(Cc2cccnc2)C1=S (stereo unspecified)	.	.	.	.	.	/
CNC(=O)/C(C#N)=C/c1cn(CC(=O)NCc2ccco2)c2ccccc12	.	.	.	.	.	.
CC1=NN(c2nc(-c3ccc(C)cc3)cs2)C(=O)C1N=Nc1ccc(C(N)=O)cc1 (stereo unspecified)	78.5	/	.	.	.	.
Cc1ccc(-c2nnc(NCc3nc4ccccc4[nH]3)c3ccccc23)cc1S(=O)(=O)N1CCCCC1	.	.	.	.	.	.
CC(NC(=O)C12CC3CC(CC(C3)C1)C2)C(=O)N/N=C/C1=C(N2CCOCC2)C(=C\c2cccc([N+](=O)[O-])c2)/CC1 (stereo unspecified)	.	.	.	97.8	.	.
CC(=O)c1ccc(OCC(O)CN2CCOCC2)cc1 (stereo unspecified)	.	.	.	.	.	.
CCOCCCNC(=S)N1CCC(NC(=O)C23CC4CC(CC(C4)C2)C3)CC1	.	.	.	63	.	.
Cc1oc(-c2ccc(F)cc2)nc1CN(Cc1ccccn1)CC1CCCO1 (stereo unspecified)	.	.	.	.	61	.
Cc1cc(Cl)ccc1OCCCC(=O)NNC(=O)c1ccccc1O	.	.	.	/	101	.
CCOc1ccc2ncc(S(=O)(=O)c3ccccc3)c(N3CCC4(CC3)OCCO4)c2c1	.	.	.	85.7	.	.
O=c1[nH][nH]c(-c2ccccc2O)c1C(C[N+](=O)[O-])c1ccccc1 (stereo unspecified)	.	.	.	98	.	.
CC1CCN(c2c(NCC3CCC(C(=O)NCc4ccccc4Cl)CC3)c(=O)c2=O)CC1 (stereo unspecified)	.	.	.	.	.	.
CCC(c1nnnn1CCc1ccccc1)N1CCN(c2ccc(OC)cc2)CC1 (stereo unspecified)	/	.	.	96	.	.
CC(NC(=O)c1cc(COc2ccc3ncccc3c2)on1)c1ccc(F)cc1 (stereo unspecified)	105	.	.	/	.	.
Cc1cc(C)c(NC(=O)/C(=C/c2ccco2)c2ccccc2)c(C)c1	.	.	.	59.2	.	.
COc1ccc(CCNC(=O)COc2ccc(S(=O)(=O)NC3CCCCC3)cc2Cl)cc1	.	.	.	75	.	.
COc1ccc2nc(C)cc(SCC(=O)N/N=C/c3c(OC)ccc4ccccc34)c2c1	.	/	.	71.0	.	.
O=C(C1CCCO1)N1CCN(C(=S)Nc2ccccc2F)CC1 (stereo unspecified)	.	.	.	.	.	.
SMILES	Beta apoptosis	Mdm2-MdmX inh	T cruzi repl	Lmaj promast	SKKanGAS inh	CSC inhib
COc1ccc(C2C(C#N)=C(/N=C/N3CCN(C)CC3)OC3=C2C(=O)CC(C)(C)C3)cc1 (stereo unspecified)	.	.	.	100	.	.
Nc1ccccc1S(=O)(=O)NCCCCc1ccccc1	.	.	.	/	.	.
O=C(NNC(=S)NC(=O)c1cccc([N+](=O)[O-])c1)c1ccc(Br)cc1	.	.	.	/	67.7	.
C=CCn1c(COc2ccccc2F)nnc1SCCN1C(=O)c2ccccc2C1=O	.	.	.	.	.	.
CC(C)Cc1ccc(CN2CCCC(NC(=O)CSc3nncn3C)C2)cc1 (stereo unspecified)	.	.	55.0	/	.	.
Clc1cccc(-c2cc3nc4c(c(NCc5ccco5)n3n2)CCCC4)c1	.	.	.	52.6	.	.
CCn1c(=O)c(C(=O)CN2CCN(Cc3ccc4c(c3)OCO4)CC2)c(N)n(Cc2ccccc2)c1=O	.	.	.	.	.	.
CCCCCCc1c(C)c2ccc(OCC(=O)N3CCC[C@H]3C(=O)O)c(C)c2oc1=O	/	.	.	/	.	.
CC(=O)NCCC(=O)Nc1nc2ccc(Oc3ccccc3)cc2s1	.	.	.	/	.	.
COc1ccc(NC(=O)CCSc2ccc(C)cc2)cc1S(=O)(=O)Nc1ccccc1Cl	.	.	.	87.9	.	.
Cc1cccc(CC(=O)Nc2sc(C(C)C)cc2C(=O)N2CCOCC2)c1	.	.	.	/	.	.
O=C(CCS(=O)(=O)c1ccccc1)Nc1nc2cc3c(cc2s1)OCO3	.	.	.	/	.	.
Cc1cc(SCC(=O)N/N=C/c2ccc(C(=O)O)cc2)nc2ccccc12	.	.	.	/	.	.
COC(=O)[C@@H](Cc1ccccc1)N(Cc1ccccc1)S(=O)(=O)N(Cc1ccccc1)[C@H](Cc1ccccc1)C(=O)OC	119	.	/	/	/	.
COc1ccc(NS(=O)(=O)c2cc(NC(=O)Cn3cnc4c3c(=O)n(C)c(=O)n4C)ccc2C)cc1	.	.	.	.	.	.
CCOc1ccc(OCCOCCN2CCc3ccccc3C2)cc1	.	.	77.0	91.0	.	.
CCOc1ccc(CCNC(=O)COC(=O)c2cccc(OC)c2O)cc1OCC	.	.	.	.	.	.
Cc1nnc(SCc2ccc(Cl)cc2)nc1/C=C/N(C)C	.	.	61.0	.	.	.
CCCCN(C)C(=S)Nc1ccc2nc3n(c(=O)c2c1)CCCCC3	.	.	.	.	.	.
Cc1ccc(C)c(NC(=O)c2ccccc2Sc2ccc([N+](=O)[O-])cc2Cl)c1	.	.	.	96.1	.	.
CC(=O)C1=C(c2ccccc2)NC(=S)NC1c1cc(Cl)c(OC(C)C)c(Cl)c1 (stereo unspecified)	.	.	60.9	.	.	.
Cc1ccc(C(C[N+](=O)[O-])c2c(N)n(C)c(=O)n(C)c2=O)cc1 (stereo unspecified)	.	.	.	/	.	.
N/C(=N\OC(=O)c1ccc(Cl)c(Cl)c1)c1ccccn1	.	.	.	.	.	/
COc1ccc(CC(=O)N(Cc2cc3cc(OC)ccc3[nH]c2=O)C(C)C)cc1	.	.	.	94	.	.
CCCN(C(=O)CSCc1c(C)noc1C)c1c(N)n(Cc2ccccc2)c(=O)[nH]c1=O	.	.	.	/	.	.
COc1ccc(-n2c(C)cc(-c3csc(NC(=O)c4ccc(S(=O)(=O)N(C)C)cc4)n3)c2C)cc1	.	.	.	63	.	.
c1ccc(COc2ccc(CNCc3cccnc3)cc2)cc1	.	.	.	99	.	.
Cc1cc(N/C=C\c2nnnn2-c2ccccc2)no1	.	.	.	.	.	.
CCC(=O)c1c(CC)c2n3c1CC[C@H]3CCC2	.	.	.	/	.	.
CCCS(=O)(=O)N1CCN(CCCc2ccccc2)CC1	.	.	.	79	.	.
